# m5-HT2A agonist – mouse Htr2a agonists via beta-arrestin recruitment, primary screen, cell-based, luminescence; 5-hydroxytryptamine receptor 2A (Mus musculus), P35363; CHO-K1 mHTR2A beta-arrestin complementation; percent of 30 µM serotonin response; activation, % at 7.6 µM; 360,000 compounds, 0.66% hits; AID 624169, 2012;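 active = activation above a run cutoff, the mean activation of all tested compounds plus 3 SD, cut at about 14% in these data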;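 note: 0% = plate median of compound wells and 100% = 30 µM serotonin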
# CCR6 antag – CCR6 receptor antagonists, primary screen, cell-based, CHO-K1, luminescence, beta-arrestin, uHTS. inhibition, % at 20 µM. 340,000 compounds, 0.49% hits. CHO-K1 CCR6 PathHunter beta-arrestin, CCL20-stimulated. AID 493098, 2011. C-C chemokine receptor type 6 (Homo sapiens), P51684;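 active = compounds whose inhibition of the agonist-driven luminescence signal at 20 µM reaches about 50%, limit read from the data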;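 note: cells stimulated with CCL20 at 14 nM final; plate controls were DMSO with CCL20 for no effect and DMSO without agonist for full effect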
# EBI2 block – EBI2 receptor antagonists, beta-arrestin recruitment, primary screen, cell-based, luminescence, 7a,25-OHC stimulation, uHTS. G-protein coupled receptor 183 (Homo sapiens), P32249. 7a,25-OHC stimulated. inhibition, % at 5 µM. 360,000 compounds, 0.81% hits. AID 651636, 2012; in the data active = inhibition above about 38%;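 note: enzyme fragment complementation signal reports receptor beta-arrestin coupling in cells; 0% = agonist plus DMSO wells and 100% = wells without agonist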
# CXCR6 block – CXCR6 receptor inhibitors, primary screen, cell-based, beta-arrestin, luminescence, CHO-K1 PathHunter, 1536-well; inhibition, % at 20 µM; 360,000 compounds, 0.36% hits; in the data active = inhibition above about 34%, passing the limit was not always enough;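 note: antagonist mode with CXCL16 agonist at 10 nM final; 0% = 10 nM CXCL16 with DMSO and 100% = unstimulated wells without agonist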
# Target sequence (O00574 whole entry, looked up): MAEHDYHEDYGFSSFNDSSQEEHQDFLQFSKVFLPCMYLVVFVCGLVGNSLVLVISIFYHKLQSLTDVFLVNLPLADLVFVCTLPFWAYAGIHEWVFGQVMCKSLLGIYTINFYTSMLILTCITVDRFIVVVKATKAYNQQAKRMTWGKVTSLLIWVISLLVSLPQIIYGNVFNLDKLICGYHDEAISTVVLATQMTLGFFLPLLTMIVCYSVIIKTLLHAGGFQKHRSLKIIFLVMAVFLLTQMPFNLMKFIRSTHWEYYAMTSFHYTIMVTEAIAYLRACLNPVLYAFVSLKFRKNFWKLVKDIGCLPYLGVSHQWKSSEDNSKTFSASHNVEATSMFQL
# APJ ag – agonists of human apelin receptor APJ, primary screen, CHO-K1 cells, PathHunter beta-arrestin, luminescence; P35414; 0% DMSO wells, 100% apelin; activation, % at 20 µM; 330,000 compounds, 0.11% hits; AID 2520, 2010;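 active = activation more than six SD over the plate average, tested at 20 µM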;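 note: 0% = DMSO alone and 100% = apelin-13 at 10 nM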
#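 Test system: CHO-K1 APJ beta-arrestin complementation cell line | Compound: Single test compound dose, 20 µM final, 1% DMSO | Incubation: Compound 90 min 25 °C, reagent 1 h | Measured by: beta-gal luminescence | Read-out basis: APJ–arrestin association signal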
# APJ antagonist – antagonists of human apelin receptor APJ, primary screen, CHO-K1 cells, beta-arrestin complementation, luminescence; P35414; inhibition, % at 20 µM; 330,000 compounds, 0.32% hits; AID 2521, 2010;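 active = inhibition above about 40% at 20 µM, limit read from the data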;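 note: cells challenged with 10 nM apelin-13 agonist together with compound; plate controls were apelin-13 plus DMSO wells for no effect and DMSO wells lacking apelin-13 for full effect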
# Active calls of the source: *; / = no result shown. An excerpt weighted towards active compounds, which were near 2.1% of everything screened.
SMILES,m5-HT2A agonist,CCR6 antag,EBI2 block,CXCR6 block,APJ ag,APJ antagonist
Cc1ccc(CC(=O)N2CC(C)OC(C)C2)cc1 (centres undefined),-2,-6,6,6,-1,16
C=C1C(=O)C=C2CN(C(=O)c3ccccc3)[C@@](Cc3ccc(F)cc3)(C(=O)OC)[C@@H]12,-4,100*,76*,88*,-10,37
CC1(C)C2CC[C@]3(C)C(CC=C4[C@@H]5C[C@@](C)(CO)[C@@H]6C[C@@]5(CC[C@]43C)C(=O)O6)[C@@]2(C)CC[C@@H]1O (some centres undefined),/,56*,/,/,0,13
CCN1C(=O)CS/C1=N\S(=O)(=O)c1ccc(Cl)cc1,0,13,-1,-2,-6,-8
COc1cccc(NC(=O)c2cccnn2)c1,4,4,-5,-1,-2,0
COc1cccc(NC(=O)c2nc(S(C)(=O)=O)ncc2Cl)c1,0,44,2,37,-4,36
COCCN(CCOC)C(=O)C1CCCN(S(=O)(=O)c2ccc(NC(=O)OC)cc2)C1 (centres undefined),0,12,4,-4,-3,-1
Cn1c(N=Nc2ccc(N3CCOCC3)cc2)[n+](C)c2ccccc21,-13,63*,12,54*,/,/
Cc1cccc(NC(=O)Cn2nc(-c3cccs3)ccc2=O)c1C,1,11,9,0,1,0
COCCNC(=O)c1cc2c(=O)[nH]c3ccccc3c2s1,1,9,6,-10,-2,5
COc1cc(OC)cc(C(=O)OCC(=O)c2ccc(S(=O)(=O)N3CCCCC3)cc2)c1,3,32,14,23,-8,22
Cc1ccccc1C(=O)NC1CCN(CC(=O)Nc2ccccc2Cl)CC1,-2,13,-5,-9,2,9
Cc1nc(C)c(-c2ccc(SCc3ccc([N+](=O)[O-])cc3)nn2)s1,-7,10,17,1,-2,-23
COC(=O)c1cc(=O)n(CCc2ccccc2F)c(=Nc2ccc(F)c(Cl)c2)s1,2,17,69*,0,5,12
C[C@@H]1CN([C@@H](C)CO)C(=O)CCCn2nncc2CO[C@@H]1CN(C)C(=O)c1cc(-c2ccccc2)on1,0,/,-6,4,/,/
CC1=CC(C)(C)Nc2ccc(OC(=O)c3ccco3)cc21,1,52*,2,26,-8,30
Cc1c(Cl)cccc1NC(=O)CN1CCC(C(O)(c2ccccc2)c2ccccc2)CC1,-6,-26,38*,6,-5,-15
CCOC(=O)C1C(C(=O)OCC)C2C(=O)C3C(C(=O)OCC)C(C(=O)OCC)C3C(=O)C12 (centres undefined),6,/,-5,3,/,/
CCOc1ccccc1N1CCN(Cc2ccco2)CC1,1,-21,6,2,-8,13
c1ccc(CNc2c3ccccc3nc3ccccc23)cc1,7,14,0,3,0,2
CO/N=C(\C(=O)N[C@@H]1C(=O)N2C(C(=O)O)=C(COC(N)=O)CS[C@H]12)c1ccco1,15*,0,2,4,-6,10
COC(=O)c1ccccc1NC(=O)CSCC(=O)Nc1ccccc1,18*,11,4,-3,-1,-8
CCOC(=O)COc1ccccc1/C=C\[N+](=O)[O-],-4,69*,-17,45*,/,/
CC(C)C(C(=O)O)N1C(=O)C2C3CCC(C3)C2C1=O (centres undefined),7,/,2,-5,/,/
Cc1cc2nc(C)n(CCCNC(=O)Nc3ccc(C#N)cc3)c2cc1C,44*,14,3,6,-3,11
SMILES,m5-HT2A agonist,CCR6 antag,EBI2 block,CXCR6 block,APJ ag,APJ antagonist
COc1cccc(Nc2nnc(Cc3cccnc3)c3ccccc23)c1,-1,5,3,22,-3,6
Cc1cc(/C=C(\C#N)C(=O)NCc2cccs2)c(C)n1-c1ccccc1F,-5,7,51*,7,-5,11
CCCN(CC1CCCO1)C(=O)CCc1nnc(CCc2ccc(OC)cc2)o1 (centres undefined),6,9,-14,-1,-3,8
Cc1ccc(CNC(=O)Cc2ccc(-n3cccc3)cc2)cc1,1,-8,-6,-2,-2,-6
O=C1/C(=C\c2ccc(Cl)c(Cl)c2)CN(C(=O)CCN2CCOCC2)C/C1=C/c1ccc(Cl)c(Cl)c1,-7,56*,90*,32,/,/
CCOC(=O)CS(=O)(=O)c1nc(-c2ccc(F)cc2)cc(C(F)(F)F)n1,-8,52*,60*,67*,-1,35
C=CC(=O)N1C/C(=C/c2ccc(F)cc2)C(=O)/C(=C\c2ccc(F)cc2)C1,-6,84*,53*,72*,/,/
CCCn1c(N)c(Sc2ccccc2)c(=O)n(CCC)c1=O,18*,3,-11,2,-6,21
Cc1ccc(OCCN2C(=O)C(=O)c3cc(C)ccc32)cc1,-5,52*,16,21,-5,18
O=CC(=O)c1ccccc1,-3,76*,-7,34,-3,12
C/C(=N\NC(=O)COc1ccccc1-c1ccccc1)c1cccnc1,3,6,2,-1,4,-8
O=S(=O)(c1ccc(Br)s1)N1CCNCC1,-1,9,-13,-2,-4,-30
O=C1Nc2ccccc2/C1=C/c1ccccc1Cl,-5,17,7,-1,-4,1
CC(C)C[C@H](N)c1nnc(S(=O)(=O)Cc2cccc(F)c2)o1,-5,13,-4,13,0,-1
Cc1ccc(C(=O)CNc2ccc(C)cc2C)cc1,-1,79*,2,31,-9,11
Cc1ccc(C2C3CN(C(C)C)CC=C3C(C#N)=C(N)C2(C#N)C#N)cc1 (centres undefined),-5,60*,22,53*,-11,36
O=C(O)CCCN1C(=O)/C(=C/c2ccc(-c3nc4ccccc4s3)o2)SC1=S,1,35,53*,32,-5,10
COCCCNC(=O)CN1C(=O)COc2ccc(S(=O)(=O)N3CC(C)CC(C)C3)cc21 (centres undefined),1,6,-11,0,0,20
CC(=O)c1cccc(S(=O)(=O)N2CCC(C(=O)O)(c3ccccc3)CC2)c1,-9,10,0,2,0,-1
COc1ccc(C(=O)/C=C/C(=O)N(CC(=O)NCCC(C)C)Cc2cccs2)c(O)c1,0,85*,11,21,/,/
Cc1c(Cl)cnc(NC(=O)COC(=O)CNC(=O)c2ccccc2)c1Cl,8,5,0,1,-1,-4

# Screening data deposited in PubChem BioAssay by several laboratories.
